From ChEMBL document CHEMBL1132575 (J Med Chem, 1999)

Experiments:
[1] = target: T1, 5-hydroxytryptamine receptor 1D (Homo sapiens, UniProt P28221); experiment: Intrinsic activity for 5-hydroxytryptamine 1D receptor; assay type: functional
Outline: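 Agonism measured as inhibition of forskolin-stimulated adenylyl cyclase in cell lines expressing the human 5-HT1D receptor.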

[2] = target: 5-hydroxytryptamine receptor 1B (Homo sapiens, UniProt P28222); experiment: In vitro receptor binding affinity for cloned human 5-hydroxytryptamine 1B receptor
[3] = target: T1, 5-hydroxytryptamine receptor 1D; experiment: Ability to inhibit forskolin-stimulated adenylate cyclase in a cell line expressing human 5-hydroxytryptamine 1D receptor; assay type: functional
[4] = target: T1, 5-hydroxytryptamine receptor 1D; experiment: In vitro receptor binding affinity for cloned human 5-hydroxytryptamine 1D receptor
Outline: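 Radioligand binding assay in cell lines expressing the human 5-HT1D receptor; affinity reported as Ki values. Further procedural detail is referenced to earlier work.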

[5] = target: T2, 5-hydroxytryptamine receptor 1A (Homo sapiens, UniProt P08908); experiment: In vitro receptor binding affinity for cloned human 5-hydroxytryptamine 1A receptor
T2 sequence (P08908 whole entry): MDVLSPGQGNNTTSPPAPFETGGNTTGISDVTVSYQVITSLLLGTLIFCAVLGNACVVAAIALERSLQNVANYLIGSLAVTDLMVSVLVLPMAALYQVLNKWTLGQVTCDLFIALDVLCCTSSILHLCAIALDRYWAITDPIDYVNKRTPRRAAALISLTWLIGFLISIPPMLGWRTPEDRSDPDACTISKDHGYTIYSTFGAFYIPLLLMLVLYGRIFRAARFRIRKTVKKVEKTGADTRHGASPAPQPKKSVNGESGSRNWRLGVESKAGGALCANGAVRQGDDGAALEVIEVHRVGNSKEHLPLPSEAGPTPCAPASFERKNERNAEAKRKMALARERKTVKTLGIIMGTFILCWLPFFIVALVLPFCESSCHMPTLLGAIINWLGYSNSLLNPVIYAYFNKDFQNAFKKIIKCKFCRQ

T1 sequence (P28221 whole entry): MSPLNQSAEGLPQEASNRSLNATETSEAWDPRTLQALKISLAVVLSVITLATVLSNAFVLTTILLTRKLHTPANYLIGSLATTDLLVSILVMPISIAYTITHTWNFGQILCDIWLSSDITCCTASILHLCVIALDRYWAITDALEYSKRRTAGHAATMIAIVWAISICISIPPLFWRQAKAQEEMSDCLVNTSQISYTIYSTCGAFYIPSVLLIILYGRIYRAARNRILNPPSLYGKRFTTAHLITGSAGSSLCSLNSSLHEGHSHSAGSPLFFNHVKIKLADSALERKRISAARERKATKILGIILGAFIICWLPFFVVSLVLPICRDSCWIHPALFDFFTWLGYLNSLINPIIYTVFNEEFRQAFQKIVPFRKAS
Chain of 5-hydroxytryptamine receptor 1B (P28222 whole entry): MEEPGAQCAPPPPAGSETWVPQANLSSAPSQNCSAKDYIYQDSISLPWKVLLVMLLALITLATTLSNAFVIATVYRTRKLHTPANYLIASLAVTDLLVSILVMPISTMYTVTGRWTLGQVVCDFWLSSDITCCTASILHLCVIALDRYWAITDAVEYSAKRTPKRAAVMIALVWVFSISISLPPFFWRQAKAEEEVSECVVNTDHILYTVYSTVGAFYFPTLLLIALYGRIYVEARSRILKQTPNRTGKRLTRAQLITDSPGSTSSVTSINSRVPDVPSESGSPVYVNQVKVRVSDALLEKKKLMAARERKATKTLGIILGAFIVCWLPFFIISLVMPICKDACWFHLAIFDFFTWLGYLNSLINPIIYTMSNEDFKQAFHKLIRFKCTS

Q: How did the Emax [1] turn out when `CNS(=O)(=O)Cc1ccc2[nH]cc(CCN(C)C)c2c1` was run?
A: The Emax was 93%.

Q: Which results are given for `CNCCc1c[nH]c2ccc(C(C)(C)C)cc12`?
A: Ki [2]: 1.9 nM; EC50 [3]: 0.22 nM; Emax [1]: 100%; Ki [4]: 0.45 nM; Ki [5]: 6.1 nM

Q: `CCCN(CCC)CCc1c[nH]c2ccc(C(C)(C)C)cc12` was tested. Which Ki [4] did it give?
A: Its Ki is 10.8 nM.

Q: For `CC(C)(C)c1ccc2[nH]cc(CCN)c2c1`, which Ki [4] is on record?
A: The Ki was 0.6 nM.

Q: Which Ki [2] does the source give for `CNS(=O)(=O)CCc1ccc2[nH]cc(C3CCN(C)CC3)c2c1` here?
A: The Ki was 3.3 nM.

Q: And the EC50 [3]?
A: The EC50 was 1.6 nM.

Q: And the Emax [1]?
A: Its Emax is 100%.

Q: What about the Ki [4] of the same molecule?
A: The Ki was 2.3 nM.

Q: What about the Ki [5] of the same molecule?
A: Its Ki is 45 nM.

Q: For `CN[C@@H]1CCc2[nH]c3ccc(C(N)=O)cc3c2C1` [FROVATRIPTAN], which Ki [4] is on record?
A: The Ki was […].

Q: And the Ki [5]?
A: Its Ki is 62 nM.

Q: For `CN(C)CCc1c[nH]c2ccc(Cn3cncn3)cc12`, which Emax [1] is on record?
A: The Emax was 97%.

Q: How did the Ki [4] turn out when `Cc1ccc2[nH]cc(CCN)c2c1` was run?
A: Its Ki is 6.4 nM.

Q: How did the Ki [4] turn out when `CCCNCCc1c[nH]c2ccc(C(C)(C)C)cc12` was run?
A: Its Ki is 6.2 nM.

Q: With `CC(C)c1ccc2[nH]cc(CCN)c2c1` as the molecule, how does the Ki [4] read?
A: The Ki was 1.1 nM.

Q: With `CCc1ccc2[nH]cc(CCN)c2c1` as the molecule, how does the Ki [4] read?
A: Its Ki is 3.7 nM.

Q: `CN(C)CCc1c[nH]c2ccc(C(C)(C)C)cc12` was tested. Which Ki [4] did it give?
A: Its Ki is 0.44 nM.

Q: `NCCc1c[nH]c2ccc(C3CCCCC3)cc12` was tested. Which Ki [4] did it give?
A: Its Ki is 3.4 nM.

Q: How did the Ki [4] turn out when `NCCc1c[nH]c2ccc(C3CCCC3)cc12` was run?
A: The Ki was 1.7 nM.
